Laboratory results from ChEMBL document CHEMBL1806391, “Synthesis and biological evaluation of novel 5-alkyl-2-arylthio-6-((3,4-dihydroquinolin-1(2H)-yl)methyl)pyrimidin-4(3H)-ones as potent non-nucleoside HIV-1 reverse transcriptase inhibitors” (Bioorg Med Chem, 2011).
Activity calls are given as the source filed them. The calls are words filed in the database; no cut-off is given here.

Experiments:
[1] = tested on: Human immunodeficiency virus 2; assay: Antiviral activity against Human immunodeficiency virus 2 ROD infected in human MT4 cells assessed as inhibition of viral replication; type: functional, organism-based; conditions: ISOLATE ROD
Outline: (§1)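 MT-4 cells, spun 5 min at 1000 rpm, were resuspended at 6 × 10⁵ cells/mL and infected with HIV-1 IIIB or HIV-2 ROD. Compounds were added at the start in serial fivefold dilutions, in triplicate wells. Viability was read by MTT reduction at 540 and 690 nm five days post-infection. EC₅₀ is the concentration giving 50% protection from viral cytopathic effect, using the median OD of three wells.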

[2] = Selectivity index, ratio of CC50 for human MT4 cells to EC50 for wild type Human immunodeficieny virus 1 3B infected in human MT4 cells; type: toxicity, cell-based; conditions: read-out: Ratio CC50/EC50
Outline: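 SI is CC₅₀ in mock-infected MT-4 cells divided by EC₅₀ against HIV-1 IIIB, both from 5-day MTT assays in triplicate wells.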

[3] = tested on: Human immunodeficiency virus 1; assay: Antiviral activity against wild type Human immunodeficiency virus 1 3B infected in human MT4 cells assessed as protection against virus-induced cytotoxicity after 5 days by MTT assay; type: functional, organism-based; conditions: MT4, 120 h; outline: as §1
[4] = Cytotoxic activity against human MT4 cells assessed as viability of mock-infected cells after 5 days by MTT assay; type: cell-based
Outline: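 Mock-infected, exponentially growing MT-4 cells (6 × 10⁵ cells/mL) were exposed to serial fivefold compound dilutions in triplicate wells. After 5 days, viability was read by MTT formazan absorbance at 540 and 690 nm. CC₅₀ is the concentration that lowered OD540 of the mock-infected control by 50%, using the median OD of three wells.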

[5] = tested on: Human immunodeficiency virus 2; assay: Antiviral activity against wild type Human immunodeficiency virus 2 ROD infected in human MT4 cells assessed as protection against virus-induced cytotoxicity after 5 days by MTT assay; type: functional, organism-based; conditions: Human immunodeficiency virus 2, ISOLATE ROD, MT4, 120 h; outline: as §1

| SMILES | inhibition [1] | selectivity ratio [2] | EC50 [3] | CC50 at 120 h [4] | EC50 [5] |
| --- | --- | --- | --- | --- | --- |
| CCc1c(CN2CCCc3ccccc32)nc(SCC(=O)c2ccc(Cl)cc2)[nH]c1=O | inactive | 249 | 1.01 µM | 275 µM | > 275 µM |
| Cc1ccc(CSc2nc(CN3CCCc4ccccc43)cc(=O)[nH]2)cc1 | inactive | < 1 | > 64.3 µM | 64.3 µM | > 64.3 µM |
| Cc1ccc(C(=O)CSc2nc(CN3CCCc4ccccc43)cc(=O)[nH]2)cc1 | inactive | 6 | 28 µM | 156 µM | > 156 µM |
| Cc1ccc(C(=O)CSc2nc(CN3CCCc4ccccc43)c(C)c(=O)[nH]2)cc1 | inactive | 32 | 1.95 µM | 62.4 µM | > 62.4 µM |
| O=C(CSc1nc(CN2CCCc3ccccc32)cc(=O)[nH]1)c1ccc(Cl)cc1 | inactive | < 1 | > 75.6 µM | 75.6 µM | > 75.6 µM |
| CCc1c(CN2CCCc3ccccc32)nc(SCc2ccc(C)cc2)[nH]c1=O | inactive | < 29 | ≥ 5.42 µM | 160 µM | > 160 µM |
| CCc1c(CN2CCCc3ccccc32)nc(SCc2ccc([N+](=O)[O-])cc2)[nH]c1=O | inactive | 188 | 1.03 µM | 195 µM | > 195 µM |
| Cc1c(CN2CCCc3ccccc32)nc(SCC(=O)c2ccc([N+](=O)[O-])cc2)[nH]c1=O | inactive | ≤ 8 | ≥ 3.13 µM | 23.7 µM | > 23.7 µM |
| CCc1c(CN2CCCc3ccccc32)nc(SCC(=O)c2ccc(C)cc2)[nH]c1=O | inactive | 271 | 1.06 µM | 288 µM | > 288 µM |
| O=c1cc(CN2CCCc3ccccc32)nc(SCc2ccc([N+](=O)[O-])cc2)[nH]1 | inactive | ≤ 2 | ≥ 49.5 µM | 73.9 µM | > 73.9 µM |
| O=c1cc(CN2CCCc3ccccc32)nc(SCc2ccc(F)cc2)[nH]1 | inactive | 6 | 29.7 µM | 182 µM | > 182 µM |
| O=c1cc(CN2CCCc3ccccc32)nc(SCc2ccccc2)[nH]1 | inactive | ≤ 3 | ≥ 32.2 µM | 94.2 µM | > 94.2 µM |
| O=C(CSc1nc(CN2CCCc3ccccc32)cc(=O)[nH]1)c1ccc([N+](=O)[O-])cc1 | inactive | < 1 | > 209 µM | 209 µM | > 209 µM |
| Cc1ccc(CSc2nc(CN3CCCc4ccccc43)c(C)c(=O)[nH]2)cc1 | inactive | ≤ 1 | ≥ 86.2 µM | ≥ 86.2 µM | > 86.2 µM |
| O=C(CSc1nc(CN2CCCc3ccccc32)cc(=O)[nH]1)c1ccccc1 | inactive | 6 | 24.6 µM | 153 µM | > 153 µM |
| CC(C)Nc1cccnc1N1CCN(C(=O)c2cc3cc(NS(C)(=O)=O)ccc3[nH]2)CC1 [DELAVIRDINE] | – | > 12 | – | > 3.83 µM | – |
| CCc1c(CN2CCCc3ccccc32)nc(SCC(=O)c2ccc([N+](=O)[O-])cc2)[nH]c1=O | inactive | 56 | 1.98 µM | 111 µM | > 111 µM |
| CCc1c(CN2CCCc3ccccc32)nc(SCc2ccc(F)cc2)[nH]c1=O | inactive | < 1 | > 133 µM | 133 µM | > 133 µM |
| CCc1c(CN2CCCc3ccccc32)nc(SCc2ccc(Cl)cc2)[nH]c1=O | inactive | ≤ 25 | ≥ 5.42 µM | 135 µM | > 135 µM |
| O=C(CSc1nc(CN2CCCc3ccccc32)cc(=O)[nH]1)c1ccc(F)cc1 | inactive | 5 | 29.6 µM | 136 µM | > 136 µM |
| Cc1c(CN2CCCc3ccccc32)nc(SCC(=O)c2ccc(F)cc2)[nH]c1=O | inactive | 34 | 0.46 µM | 15.4 µM | > 15.4 µM |
